The values that follow come from ChEMBL document CHEMBL5257087, “Anti-inflammatory Activity of Tanshinone-Related Diterpenes from Perovskia artemisioides Roots” (2023).

Experiment [1] deals with J774.A1. Briefly: Antiproliferative activity against mouse J774.A1 cells assessed as reduction in cell viability at 100 uM incubated for 24 hrs by MTT assay. In kind it is functional, cell-based. The method, boiled down: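 J774A.1 cells at 5 × 10^4 cells/well adhered 3 h, then were incubated 24 h with compound serial dilutions (100–12.5 μM). MTT (5 mg/mL stock) was added for 3 h, formazan dissolved in DMSO, and OD read at 570 nm. The value is the % dead cells, 100 − [(OD treated/OD control) × 100]. 6-Mercaptopurine (1 μM) was the reference. At least three experiments, each in triplicate.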

Experiment [2] relates to J774.A1. Briefly: Antiinflammatory activity in mouse J774.A1 macrophages assessed as inhibition of LPS-induced NO production at 1 uM preincubated for 1 hr followed by LPS stimulation and measured after 24 hrs by griess reagent based assay. In kind it is functional. The settings on record: time 25 hrs. The method, boiled down: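 Murine J774A.1 cells (DMEM, 10% FBS) were plated at 5 × 10^4 cells/well and allowed to adhere for 3 h at 37 °C in 5% CO2. They were exposed to the agent in fresh medium for 1 h, then to E. coli LPS at 10 µg/mL for 24 h. Medium nitrite was measured with Griess reagent (10 min, room temperature, A550) and converted to µM against a sodium nitrite standard. Means ± SEM, ≥3 independent experiments, each in triplicate.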

In experiment [3] the test system is J774.A1. In words: Antiinflammatory activity in mouse J774.A1 macrophages assessed as inhibition of LPS-induced iNOS expression at 1 uM preincubated for 1 hr followed by LPS stimulation and measured after 24 hrs by cytofluorimetry analysis. The class given is functional. Conditions: time 25 hrs. A digest of the protocol:
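J774A.1 cells were plated at 5 × 10^4 cells/well and allowed to adhere for 3 h. The agent was added 1 h before LPS (10 µg/mL) and kept during stimulation; cells were harvested after 24 h. Cells were washed in PBS, fixed for 20 min and permeabilized for 30 min. Anti-iNOS primary and secondary antibodies were each applied for 30 min. Read-out was flow-cytometric mean fluorescence intensity versus LPS alone. Means ± SEM, ≥3 independent experiments, each in triplicate.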

Experiment [4] relates to J774.A1. In words: Antiinflammatory activity in mouse J774.A1 macrophages assessed as inhibition of LPS-induced NO production at 12.5 to 50 uM preincubated for 1 hr followed by LPS stimulation and measured after 24 hrs by griess reagent based assay. The class given is functional, cell-based. Conditions: dose 12.5-50 µM, time 25.0 hrs. The method, boiled down:
(§1)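 Macrophages adhered 3 h at 5 × 10^4 cells/well, then were exposed to compound (50–12.5 μM) for 1 h before E. coli LPS (10 μg/mL) was added. After 24 h, nitrite in the medium was reacted with Griess reagent for 10 min at room temperature and absorbance read at 550 nm. Values are in μM from a sodium nitrite standard curve. L-NAME (1 μM) served as reference. Data are mean ± SEM, n ≥ 3, triplicate.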

Experiment [5] concerns J774.A1. Briefly: Antiinflammatory activity in mouse J774.A1 macrophages assessed as inhibition of LPS-induced iNOS expression at 12.5 to 50 uM preincubated for 1 hr followed by LPS stimulation and measured after 24 hrs by cytofluorimetry analysis. In kind it is functional, cell-based. Conditions: dose 12.5-50 µM, time 25.0 hrs. A digest of the protocol: (§2)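 J774A.1 cells plated at 5 × 10^4 cells/well and allowed to adhere 3 h at 37 °C. Compounds were added 1 h before and then together with E. coli LPS (10 μg/mL) for 24 h. Cells were fixed and permeabilized, then stained with anti-iNOS or anti-COX-2 and a secondary antibody. Read as mean fluorescence intensity by flow cytometry. Indomethacin (1 μM) served as positive control. At least three independent experiments, each in triplicate.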

The subject of experiment [6] is J774.A1. Briefly: Antiinflammatory activity in mouse J774.A1 macrophages assessed as inhibition of LPS-induced COX2 expression at 12.5 to 50 uM preincubated for 1 hr followed by LPS stimulation and measured after 24 hrs by cytofluorimetry analysis. The class given is functional, cell-based. Conditions: dose 12.5-50 µM, time 25.0 hrs. A digest of the protocol: as §2

The test system of experiment [7] is J774.A1. In words: Antiinflammatory activity in mouse J774.A1 macrophages assessed as inhibition of LPS-induced COX2 expression at 1 uM preincubated for 1 hr followed by LPS stimulation and measured after 24 hrs by cytofluorimetry analysis. The class given is functional. Conditions: time 25 hrs. The method, boiled down:
as §2

The test system of experiment [8] is J774.A1. Briefly: Antioxidant activity in mouse J774.A1 macrophages assessed as inhibition of LPS-induced nitrotyrosine formation at 25 to 50 uM preincubated for 1 hr followed by LPS stimulation and measured after 24 hrs by cytofluorimetry analysis. In kind it is functional, cell-based. The settings on record: dose 25-50 µM, time 25.0 hrs. A digest of the protocol: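 J774A.1 cells (5 × 10^4 cells/well, 3 h adherence) were pretreated with compound (50–12.5 µM) for 1 h, then LPS (10 µg/mL) was added. After 24 h cells were PBS-washed, fixed for 20 min and permeabilized for 30 min. Rabbit anti-nitrotyrosine and secondary antibody were each applied for 30 min. Read-out was flow-cytometric mean fluorescence intensity versus LPS alone. Means ± SEM, ≥3 independent experiments, each in triplicate.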

The subject of experiment [9] is J774.A1. Briefly: Antioxidant activity in mouse J774.A1 macrophages assessed as inhibition of LPS-induced intracellular ROS production at 12.5 to 50 uM preincubated for 1 hr followed by LPS stimulation and measured after 24 hrs by DCFH2-DA probe based fluorescence analysis. In kind it is functional, cell-based. The settings on record: dose 12.5-50 µM, time 25.0 hrs. The method, boiled down: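 Macrophages (J774A.1, 5 × 10^4 cells/well, 3 h adherence) were given the compound (50–12.5 µM) 1 h before and during LPS (10 µg/mL). After 24 h cells were collected and washed twice in PBS, then loaded with 10 µM H2DCF-DA in PBS at 37 °C for 15 min. DCF fluorescence was read by flow cytometry as mean fluorescence intensity versus LPS alone. Means ± SEM, ≥3 independent experiments, each in triplicate.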

In experiment [10] the test system is J774.A1. Briefly: Antiinflammatory activity in mouse J774.A1 macrophages assessed as reduction in LPS-induced nitrite production at 12.5 to 50 uM preincubated for 1 hr followed by LPS stimulation and measured after 24 hrs by griess reagent based assay. The class given is functional, cell-based. Conditions: dose 12.5-50 µM, time 25.0 hrs. A digest of the protocol:
as §1
For orientation: Nitrite, measured by Griess reagent, commonly stands in for NO production.

The test system of experiment [11] is J774.A1. In words: Antioxidant activity in mouse J774.A1 macrophages assessed as inhibition of LPS-induced nitrotyrosine formation at 12.5 to 50 uM preincubated for 1 hr followed by LPS stimulation and measured after 24 hrs by cytofluorimetry analysis. The class given is functional, cell-based. Conditions: dose 12.5-50 µM, time 25.0 hrs. A digest of the protocol:
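Cells were pretreated 1 h with compound (50–12.5 μM), then LPS (10 μg/mL) was added for 24 h. Cells were harvested, PBS-washed, fixed 20 min and permeabilized 30 min. They were stained 30 min with rabbit anti-nitrotyrosine, then 30 min with secondary antibody. Mean fluorescence intensity was read by flow cytometry. L-NAME and indomethacin (1 μM each) were positive controls. Mean ± SEM of at least three experiments, each in triplicate.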

The structures appear in SMILES notation. The source made the active and inactive calls. The rule behind the calls is not given here.

For orientation: inhibition means the change of the read-out against control, counted positive when it falls.

Regarding `CC(C)c1cc2ccc3c(c2oc1=O)CCCC3(C)C`, the outcome in the experiment on J774.A1 [1] was Active.
Take `COC(=O)[C@@H](N)CCCNC(=N)N[N+](=O)[O-]`: the inhibition at 1 µM in the experiment on J774.A1 [2] worked out at 51.2%; in the experiment with J774.A1 [3] it was 47.1%.
For the molecule `CC(C)c1cc2ccc3c(c2c(O)c1O)C(=O)CCC3(C)C`, the result in the experiment with J774.A1 [1] was Active.
As for `CC(C)/C(=C/c1ccc2c3c1C(=O)O[C@H]3CCC2(C)C)C(=O)O`, the inhibition entry in the experiment with J774.A1 [4], in the experiment on J774.A1 [5] and in the experiment on J774.A1 [6] was “Active” in each case.
For `COC(=O)/C(=C\c1ccc2c3c1C(=O)O[C@H]3CCC2(C)C)C(C)C`, the outcome in the experiment with J774.A1 [1] was Active. For the same molecule, the inhibition result in the experiment with J774.A1 [4], in the experiment on J774.A1 [5] and with J774.A1 [6] was “Active” throughout.
As for `COc1ccc2c(c1)c(CC(=O)O)c(C)n2C(=O)c1ccc(Cl)cc1` [INDOMETHACIN], the inhibition at 1 µM with J774.A1 [7] came to 47.8%.
On to `CC(C)c1cc2c(cc1O)[C@@]1(C)CCCC(C)(C)C1=C(O)C2=O`, for which, in the experiment on J774.A1 [1], the result was Active. The inhibition entry in the experiment with J774.A1 [4], with J774.A1 [5] and with J774.A1 [6] was “Active” each time.
As for `C[C@H]1COC2=C1C(=O)C(=O)c1c2ccc2c1CCCC2(C)C`, the result in the experiment with J774.A1 [1] was Active. Moreover, the inhibition entry with J774.A1 [4], in the experiment with J774.A1 [5], with J774.A1 [6], in the experiment with J774.A1 [8] and with J774.A1 [9] was “Active” each time.
`CC(C)C1=CC2=C(C(=O)C1=O)[C@@]1(C)CCCC(C)(C)C1C[C@@H]2O` (stereo not given in full): the outcome with J774.A1 [1] was Active.
Consider `Cc1coc2c1C(=O)C(=O)c1c-2ccc2c1C(=O)CCC2(C)C`, for which, in the experiment with J774.A1 [10], the outcome was Active. The inhibition result in the experiment on J774.A1 [4], in the experiment on J774.A1 [5], in the experiment on J774.A1 [6], in the experiment on J774.A1 [11] and in the experiment on J774.A1 [9] was “Active” in each case.
In the case of `CC(C)c1cc2c(cc1O)[C@@]1(CO)CCCC(C)(C)[C@@H]1CC2`, the outcome with J774.A1 [1] was Active. Besides, the inhibition result in the experiment on J774.A1 [4], in the experiment with J774.A1 [5] and in the experiment with J774.A1 [6] was “Active” each time.
On to `C[C@H]1CO[C@]2(C1)OC(=O)c1cc3c(cc12)CC(C)(C)CC3`, for which the outcome in the experiment with J774.A1 [1] was Active.
As to `Cc1cc2ccc3c(c2cc(O)c1=O)CCCC3(C)C`, the result in the experiment with J774.A1 [1] was Active.
